# VIM-2 inhibitor – VIM-2 metallo-beta-lactamase inhibitors, primary screen, biochemical, epi-absorbance readout, Pseudomonas aeruginosa enzyme | purified VIM-2, nitrocefin hydrolysis, epi-absorbance fluorescence | inhibition, % at 5.6 µM | actives 0.89% (n = 290,000);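 active = inhibition above the mean of all tested compounds plus 3 SD, cutoff set per screening run, cut at about 7.5% in these data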;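 note: red hydrolysis product quenches plate fluorescence so inhibitors raise well fluorescence; 0% = enzyme with DMSO and 100% = DMSO without enzyme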
# ERp5 inh – inhibitors of ERp5-driven insulin aggregation, primary screen, biochemical, turbidity, absorbance 650 nm, single point | Protein disulfide-isomerase A6 (Homo sapiens), Q15084 | 90 min | inhibition, % at 9.99 µM | actives 0.05% (n = 350,000);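 active = mean replicate inhibition above about 25%, with every replicate also reaching it, limit read from the data, passing the limit was not always enough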
# PglD DTNB – C. jejuni PglD acetyltransferase inhibitors, primary screen, biochemical, DTNB colorimetric, single point; UDP-N-acetylbacillosamine N-acetyltransferase PglD (Campylobacter jejuni); purified PglD enzyme, DTNB colorimetric CoA detection; inhibition, % at 12.5 µM; actives 0.098% (n = 360,000); in the data active = inhibition above about 16%, passing the limit was not always enough
# IMP-1 inh-1 – IMP-1 metallo-beta-lactamase inhibitors, primary screen, biochemical, epi-absorbance readout, Pseudomonas aeruginosa enzyme. purified IMP-1, nitrocefin hydrolysis, epi-absorbance fluorescence. metallo-beta-lactamase IMP-1 (Pseudomonas aeruginosa). inhibition, % at 5.6 µM. actives 0.45% (n = 290,000);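 active = inhibition above the mean plus 3 SD of all compounds in the same screening run, cut at about 4.5% in these data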;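 note: 0% = IMP-1 with DMSO and 100% = DMSO wells lacking enzyme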
#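 Test system: recombinant IMP-1 enzyme, purified / Medium: HEPES buffer pH 7.1 with ZnSO4 and Brij 35 / Doses: single dose, 5.6 µM / Times: 25 °C, 15 min preincubation, 25 min reaction / Detection: Epi-absorbance via hydrolysed-nitrocefin quenching of white-plate fluorescence, 480/530 nm, EDTA stop / Evaluation: percent inhibition from optical density relative to buffer-blank wells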
# PvdQ acylase – P. aeruginosa PvdQ acylase inhibitors, primary screen, biochemical, fluorescence, plate reader and imaging, single point; purified PvdQ acylase; inhibition, % at 10 µM; actives 0.063% (n = 340,000); in the data active = inhibition above about 30%, passing the limit was not always enough;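 note: 0% = vehicle neutral wells and 100% = reference inhibitor wells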
# PDI inh – inhibitors of human PDI, primary screen, biochemical, turbidity, single point, plate reader. inhibition, % at 10 µM. PDI insulin aggregation turbidity, A650, 90 min. Protein disulfide-isomerase (Homo sapiens), P07237. AID 588391, 2011. actives 0.052% (n = 350,000);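 active = mean inhibition across replicates of 30% or more, whatever share of single replicates reach that level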
# Target sequence (P07237 whole entry, looked up): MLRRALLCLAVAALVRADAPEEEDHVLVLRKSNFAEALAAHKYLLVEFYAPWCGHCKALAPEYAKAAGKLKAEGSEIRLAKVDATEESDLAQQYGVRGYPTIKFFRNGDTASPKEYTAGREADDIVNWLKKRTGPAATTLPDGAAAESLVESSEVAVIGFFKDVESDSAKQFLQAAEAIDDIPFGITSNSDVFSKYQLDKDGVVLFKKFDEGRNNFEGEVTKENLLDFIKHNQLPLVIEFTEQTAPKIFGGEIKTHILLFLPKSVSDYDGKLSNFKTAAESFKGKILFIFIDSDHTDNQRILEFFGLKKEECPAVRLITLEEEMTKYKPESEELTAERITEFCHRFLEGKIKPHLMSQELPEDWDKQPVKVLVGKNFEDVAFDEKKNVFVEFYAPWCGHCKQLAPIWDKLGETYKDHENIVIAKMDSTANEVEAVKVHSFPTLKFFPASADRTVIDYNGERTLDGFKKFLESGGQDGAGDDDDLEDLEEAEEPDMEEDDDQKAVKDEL
# IMP-1 inh-2 – IMP-1 metallo-beta-lactamase inhibitors, confirmation, selectivity assay for selective VIM-2 inhibitor project, biochemical, epi-absorbance readout, triplicate; shares compounds with VIM-2 inhibitor; purified IMP-1, nitrocefin hydrolysis, epi-absorbance fluorescence; inhibition, % at 5.6 µM; 1,300 tested, under 10 active; call rule not given here;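 note: 0% = enzyme with vehicle and 100% = vehicle without enzyme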
# VIM-2 FRET ctr – VIM-2 inhibitors in FRET format, confirmation, artefact control for selective VIM-2 inhibitor project, biochemical, epi-absorbance artifact exclusion. purified VIM-2, CCF2 FRET substrate hydrolysis. actives 23% (n = 1,300). inhibition, % at 5.6 µM. shares compounds with VIM-2 inhibitor;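 active = inhibition above the mean of all tested compounds plus 3 SD, cut at about 19% in these data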;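 note: 0% = VIM-2 plus DMSO and 100% = no enzyme wells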
# TEM-1 counter – TEM-1 serine beta-lactamase inhibitors, counter-screen for VIM-2 inhibitor project, biochemical, epi-absorbance, HTS | inhibition, % at 5.6 µM | actives 3% (n = 1,300) | Purified TEM-1, nitrocefin hydrolysis, epi-absorbance fluorescence | shares compounds with VIM-2 inhibitor;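 active = inhibition above that campaign's mean inhibition plus 3 SD, cut at about 0.46% in these data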;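 note: 0% = TEM-1 with DMSO and 100% = TEM-1 with 100 µM potassium clavulanate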
# VIM-2 confirm 2 – VIM-2 metallo-beta-lactamase inhibitors, confirmation, biochemical, epi-absorbance, hits shared with IMP-1 screen. purified VIM-2, nitrocefin hydrolysis. inhibition, % at 5.6 µM. actives 96% (n = 1,300). shares compounds with VIM-2 inhibitor. AID 2187, 2009;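 active = inhibition of the VIM-2 beta-lactamase enzyme above about 11% from the earlier first-round screen, limit read from the data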;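 note: 0% = VIM-2 with DMSO and 100% = buffer wells without enzyme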
# * hit, by the source's call; . = no result shown. Rows were chosen to be rich in hits. Some 1% of all compounds tested hit in one or more screens of this group.
SMILES,VIM-2 inhibitor,ERp5 inh,PglD DTNB,IMP-1 inh-1,PvdQ acylase,PDI inh,IMP-1 inh-2,VIM-2 FRET ctr,TEM-1 counter,VIM-2 confirm 2
O=C(NCc1ccco1)c1cccn2c(=O)c3sccc3nc12,19.4*,-6.2,0.5,-1.8,-11.0,4.5,-1.7,-2.8,-8.0,34.1*
CN1CCN(C(=O)/C(=C/c2cccs2)NC(=O)c2cccs2)CC1,16.6*,.,.,-3.6,-9.8,9.0,-3.3,-1.9,-6.9,2.5
Cc1cc(C)n(CC(=O)n2c3ccccc3c3ccccc32)n1,1.4,.,-1.9,-1.4,-3.9,0.6,.,.,.,.
O=C(O)c1ccc2c(c1)C1C=CCC1C(c1ccncc1)N2 (stereo unspecified),0.7,-1.5,3.6,1.0,-9.5,6.5,.,.,.,.
CCSc1ccc2nnc(-c3cccc(F)c3)n2n1,12.4*,.,2.9,-1.9,-7.8,9.5,-3.3,-8.6,-6.3,23.1*
O=C1C(=O)N(Cc2cccnc2)C(c2ccccn2)/C1=C(/O)c1ccc(F)cc1 (stereo unspecified),52.1*,.,1.7,-2.5,18.1,5.9,-2.4,75.7*,-6.1,68.9*
C[C@H](CO)N1C[C@H](C)[C@H](CN(C)C(=O)Nc2ccc3c(c2)OCO3)Oc2ccc(NS(=O)(=O)c3ccccc3)cc2C1=O,.,1.6,1.6,.,.,.,.,.,.,.
COCCCNC(=O)c1cc2c(=O)n3cccc(C)c3nc2n(C(C)C)c1=N,13.4*,.,-11.5,-4.3,-48.5,-3.4,0.3,-78.7,1.1*,28.4*
CCOc1cc(N2CCOCC2)c(OCC)cc1NC(=O)c1ccc(-n2ccnc2)c([N+](=O)[O-])c1,68.0*,-2.7,4.9,-4.4,-7.6,6.3,-2.8,-7.3,-6.1,75.4*
Cc1ccccc1-n1c(-c2ccco2)n[nH]c1=S,13.5*,-1.5,2.2,-2.1,-6.5,1.8,-2.4,44.9*,-2.7,31.4*
COc1ccc(/C(O)=C2\C(=O)C(=O)N(Cc3ccco3)C2c2cc(OC)ccc2OC)cc1 (stereo unspecified),12.3*,.,.,-2.8,-16.1,-1.6,-4.0,35.0*,-6.3,25.9*
Cc1ccccc1NC(=O)C1=CC=CN2CCS(=O)(=O)N=C12,.,-0.5,1.9,.,8.0,-3.6,.,.,.,.
C[C@H]1CN([C@@H](C)CO)C(=O)c2cc(C#Cc3cccnc3)cnc2O[C@@H]1CN(C)Cc1ccc(F)cc1,.,-0.6,1.2,.,.,.,.,.,.,.
CCOc1ccccc1Nc1cc(C)nc2nc(C)nn12,14.7*,3.9,-6.8,-4.0,6.4,.,-2.3,-1.3,0.5*,28.2*
COc1ccc(-c2cc(C(F)(F)F)nc(N3CCN(C)CC3)n2)cc1,17.4*,.,3.1,-4.3,-7.9,-12.5,-2.2,36.1*,-7.5,25.1*
CCOC(=O)c1sc2nc(C)nc(NC3CCC(O)CC3)c2c1C (stereo unspecified),23.4*,-0.2,-3.3,-1.3,0.2,19.5,-2.9,-2.3,-4.5,32.0*
Cc1c(C)c2ccc(OCC(=O)NCCCn3ccnc3)cc2oc1=O,20.8*,9.8,-4.5,-0.3,-6.8,-2.4,-3.6,-0.6,-5.9,32.3*
c1ccc(-c2nccc(-c3ccco3)n2)nc1,33.6*,2.2,-7.6,-0.8,0.6,-3.3,-5.1,-19.7,-6.8,29.8*
Cc1ccc(S(=O)(=O)Nc2ccc3c(c2)C(=O)N([C@@H](C)CO)C[C@@H](C)[C@H](CN(C)C(=O)c2ccncc2)OCCCC[C@H](C)O3)cc1,.,.,-0.1,.,.,.,.,.,.,.
CCOc1ccccc1NC(=O)CCC(=O)Nc1ccccc1OCC,-1.4,.,-2.2,-0.5,-5.6,-3.7,.,.,.,.
C=CCn1c2ccccc2c2nn(C)c(=S)nc21,13.8*,0.3,-1.7,-1.3,-21.1,5.1,-3.9,-0.3,-8.4,17.4*
COc1ccc(Nc2nc(N3CCCC3)nc3ccccc23)c(OC)c1,31.0*,.,3.5,-0.6,-8.4,-2.0,-2.4,1.1,-6.3,42.9*
CO[C@@H]1CN(C)C(=O)c2cc(NC(=O)C3CCC3)ccc2OC[C@@H](C)N(C(=O)NC(C)C)C[C@@H]1C,.,-1.0,1.9,.,.,.,.,.,.,.
COc1ccc(-c2cc3c(=O)n(CC(=O)NCCCN4CCC(N5CCCCC5)CC4)nc(C)n3n2)cc1,24.4*,3.9,0.7,-3.4,-6.1,-5.7,-2.9,0.9,-2.0,31.5*
CC(=O)N1CC2(C1)[C@H](c1ccc(-c3cccc(F)c3)cc1)[C@@H](CO)N2CC1CCCC1,.,1.3,.,.,.,.,.,.,.,.
CCCCn1c(Cc2ccccc2)n[nH]c1=S,-1.6,.,3.4,-3.2,-8.1,-4.6,.,.,.,.
Cc1nn2c(N3CCN(CCO)CC3)c3c(nc2c1-c1ccccc1)CCCC3,37.4*,5.3,.,-3.5,15.4,-3.0,-3.5,-3.7,-6.7,59.5*
COc1ccc(NC(=O)N(C)C[C@H]2OCCCC[C@@H](C)Oc3ccc(NC(=O)Nc4ccc(C(F)(F)F)cc4)cc3C(=O)N([C@@H](C)CO)C[C@@H]2C)cc1,.,-0.4,-1.8,.,.,.,.,.,.,.
O=C(NCCCN1CCCCCC1)c1cc2c(=O)oc3ccccc3c2s1,15.6*,6.1,-3.3,0.4,-13.3,-3.3,-3.2,2.0,-13.6,24.6*
